Experimental findings from ChEMBL document CHEMBL1144050, “Two novel acetogenins, annoglaxin and 27-hydroxybullatacin, from Annona glabra” (J Nat Prod, 1999) are described below.

For data set [1], the system named is A549. As to the kind of experiment: Cytotoxicity against human A549 cells after 7 days by MTT assay. In kind it is functional. As to conditions: A549, 168 h, read-out: ED50 (the source's name). In short, it runs like this: (§1)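 Standard 7-day MTT cytotoxicity assay on human tumour lines: A-549 (lung carcinoma), MCF-7 (breast carcinoma), HT-29 (colon adenocarcinoma), A-498 (kidney carcinoma), PC-3 (prostate adenocarcinoma), PACA-2 (pancreatic carcinoma). Adriamycin was run as the positive control standard.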
Background: Formazan colour is commonly taken as a measure of viable cells.

Data set [2] relates to HT-29. The data set is described as follows: Cytotoxicity against human HT29 cells after 7 days by MTT assay. In kind it is functional. The settings on record: for EC50: Homo sapiens, HT-29, 168 h, read-out: ED50 (the source's name). A digest of the protocol: as §1
Data set [3] deals with PC-3. As to the kind of experiment: Cytotoxicity against human PC-3 cells after 7 days by MTT assay. Format: functional. The settings on record: for EC50: Homo sapiens, PC-3, 168 h, read-out: ED50 (the source's name). A digest of the protocol: as §1
The subject of data set [4] is A498. The data set is described as follows: Cytotoxicity against human A498 cells after 7 days by MTT assay. Format: functional. The settings on record: for EC50: Homo sapiens, A498, 168 h, read-out: ED50 (the source's name). In short, it runs like this: as §1
In data set [5] the test system is MCF7. As to the kind of experiment: Cytotoxicity against human MCF7 cells after 7 days by MTT assay. In kind it is functional. A digest of the protocol: as §1
The subject of data set [6] is MIA PaCa-2. The data set is described as follows: Cytotoxicity against human PACA2 cells after 7 days by MTT assay. In kind it is functional. The settings on record: for EC50: Homo sapiens, MIA PaCa-2, 168 h, read-out: ED50 (the source's name). A digest of the protocol: as §1
Data set [7] relates to Artemia salina. As to the kind of experiment: (§2) Toxicity in brine shrimp. In kind it is organism-based. As to conditions: in vivo.
The nature of data set [8]: as §2. In kind it is organism-based. The settings on record: artemia salina, in vivo.

≈ marks a conversion by molar mass, not a printed value.

With `CCCCCCC[C@H](O)CC[C@H](O)[C@H]1CC[C@H]([C@H]2CC[C@H]([C@H](O)CCCCCCCCCC[C@@H](O)CC3=C[C@H](C)OC3=O)O2)O1`, in data set [1], the EC50 is 0.0021 µg/mL (≈ 0.00329 µM). Further, the ED50 in data set [2] was 1.8 ×10⁻⁵ ug/ml; in data set [3], below 1 ×10⁻⁹ ug/ml; in data set [4], 3.1 ×10⁻⁸ ug/ml; in data set [5], 7.8 ×10⁻⁴ ug/ml; in data set [6], below 1 ×10⁻⁹ ug/ml. Further, the LC50 in data set [7] is recorded as 4.3 ×10⁻² ug/ml.

As for `COc1cccc2c1C(=O)c1c(O)c3c(c(O)c1C2=O)C[C@@](O)(C(=O)CO)C[C@@H]3O[C@H]1C[C@H](N)[C@H](O)[C@H](C)O1` [DOXORUBICIN], the EC50 in data set [1] amounted to 0.0013 µg/mL (≈ 0.00239 µM); in data set [2], 0.01 µg/mL (≈ 0.0184 µM); in data set [3], 0.02 µg/mL (≈ 0.0368 µM); in data set [4], 0.0019 µg/mL (≈ 0.0035 µM); in data set [5] (Homo sapiens, MCF7, 168 h, read-out: ED50 (the source's name)), 0.09 µg/mL (≈ 0.166 µM); in data set [6], 0.0043 µg/mL (≈ 0.00791 µM).

With `CCCCCCCCCC[C@H](O)C[C@@H](O)[C@H]1CC[C@H]([C@H](O)CCC(=O)CCC[C@H](O)CCCCCC2=C[C@H](C)OC2=O)O1` [ANNOGLAXIN], the EC50 turned out to be 1.1 µg/mL (≈ 1.8 µM) in data set [1]; 0.18 µg/mL (≈ 0.295 µM) in data set [2]; 0.87 µg/mL (≈ 1.42 µM) in data set [3]; 1.8 µg/mL (≈ 2.95 µM) in data set [4]; 1.6 µg/mL (≈ 2.62 µM) in data set [6]. Further, in data set [5], the ED50 was 4.3 ×10⁻⁴ ug/ml. The LC50 in data set [8] turned out to be 0.29 µg/mL (≈ 0.475 µM).
